The results in this text go back to ChEMBL document CHEMBL4130484, “Identification and optimization of novel 6-acylamino-2-aminoquinolines as potent Hsp90 C-terminal inhibitors” (Eur J Med Chem, 2017).

One assay deals with MCF7. Nature of the assay: Antiproliferative activity against human MCF7 cells incubated for 72 hrs by MTT assay. Particulars: MCF7, 72 h. In kind it is functional, cell-based. Summed up: (§1)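 MTT antiproliferation assay in MCF7 and SKBr3 breast cancer cells; IC50 determined.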
In general terms: Formazan colour is commonly taken as a measure of viable cells.

The next assay concerns SK-BR-3. Nature of the assay: Antiproliferative activity against human SKBR3 cells incubated for 72 hrs by MTT assay. It counts as functional, cell-based. As to conditions: SK-BR-3, 72 h. In outline:
as §1

Molecules are shown by their SMILES.

`CC(C)c1cc(C(=O)N2Cc3ccc(CN4CCN(C)CC4)cc3C2)c(O)cc1O` [ONALESPIB]: the figures for the IC50 with MCF7 and in the assay with SK-BR-3 were 0.032 µM and 0.045 µM, respectively.
As to `CCN1CCN(c2cc(C)c3cc(NC(=O)c4cccnc4)ccc3n2)CC1`, the IC50 (as a rule, the concentration that inhibits the measured activity by half) was found to be 26.6 µM in the assay on MCF7 and 10.6 µM in the assay on SK-BR-3.
In the same order, the values of `Cc1cc(N2CCCCC2)nc2ccc(NC(=O)c3ccc(Cl)c(Cl)c3)cc12` are 31.1 µM and 42.5 µM.
In the same order, the values of `CCN1CCN(c2cc(C)c3cc(NC(=O)c4ccncc4)ccc3n2)CC1` are greater than 50 µM and greater than 50 µM.
On to `Cc1cc(N2CCN(C)CC2)nc2ccc(NC(=O)c3ccc(Cl)c(Cl)c3)cc12`, for which the IC50 in the assay with MCF7 is 3 µM; in the assay on SK-BR-3, 6.32 µM.
In the same order, the values of `CCN1CCN(c2cc(C)c3cc(NC(=O)c4cc(Cl)cc(Cl)c4)ccc3n2)CC1` are 6.09 µM and 2.66 µM.
For `CCN1CCN(c2cc(C)c3cc(NC(=O)c4ccco4)ccc3n2)CC1`, the IC50 is 41.2 µM in the assay with MCF7 and 37.5 µM with SK-BR-3.
In the same order, the values of `CCN1CCN(c2cc(C)c3cc(NC(=O)c4cccc(F)c4)ccc3n2)CC1` are 8.92 µM and 24.9 µM.
In the same order, the values of `CCN1CCN(c2cc(C)c3cc(NC(=O)c4ccc[nH]4)ccc3n2)CC1` are 14.7 µM and 13.2 µM.
For `CCN1CCN(c2cc(C)c3cc(NC(=O)c4ccc5ccccc5n4)ccc3n2)CC1`, in that order: 7.06 µM and 3.76 µM.
Take `CCN1CCN(c2cc(C)c3cc(NC(=O)c4ccc(C)cc4)ccc3n2)CC1`: the IC50 in the assay on MCF7 stood at 6.74 µM; in the assay on SK-BR-3 it was 11.4 µM.
In the same order, the values of `CCN1CCN(c2cc(C)c3cc(NC(=O)c4cccc(Br)c4)ccc3n2)CC1` are 11.6 µM and 13.3 µM.
In the same order, the values of `Cc1cc(N(C)C)nc2ccc(NC(=O)c3ccc(Cl)c(Cl)c3)cc12` are 33.3 µM and greater than 50 µM.
In the same order, the values of `CCN1CCN(c2cc(C)c3cc(NC(=O)c4ccc(F)cc4)ccc3n2)CC1` are 4.03 µM and 19.8 µM.
On to `CNc1cc(C)c2cc(NC(=O)c3ccc(Cl)c(Cl)c3)ccc2n1`, for which the IC50 in the assay with MCF7 amounted to 2.52 µM; with SK-BR-3, 6.35 µM.
In the same order, the values of `CCN1CCN(c2cc(C)c3cc(NC(=O)c4ccccc4OC)ccc3n2)CC1` are 13.2 µM and 15.7 µM.
In the same order, the values of `CCN1CCN(c2cc(C)c3cc(NC(=O)c4ccccc4Br)ccc3n2)CC1` are 27.5 µM and 39.2 µM.
As for `CCNc1cc(C)c2cc(NC(=O)c3ccc(Cl)c(Cl)c3)ccc2n1`, the IC50 in the assay with MCF7 came out at 48.6 µM; with SK-BR-3 it was 28.2 µM.
In the same order, the values of `CCN1CCN(c2cc(C)c3cc(NC(=O)c4ccc(Br)cc4)ccc3n2)CC1` are 5.94 µM and 6.31 µM.
In the same order, the values of `CCN1CCN(c2cc(C)c3cc(NC(=O)c4cccc(C)c4)ccc3n2)CC1` are 7.8 µM and 13.7 µM.
As to `Cc1cc(N2CCN(C(C)C)CC2)nc2ccc(NC(=O)c3ccc(Cl)c(Cl)c3)cc12`, the IC50 was 1.71 µM in the assay with MCF7 and 6.68 µM with SK-BR-3.
In the same order, the values of `CCN1CCN(c2cc(C)c3cc(NC(=O)c4ccccc4Cl)ccc3n2)CC1` are greater than 50 µM and greater than 50 µM.
In the same order, the values of `CCN1CCN(c2cc(C)c3cc(NC(=O)c4ccccc4C)ccc3n2)CC1` are 10.9 µM and 29.2 µM.
For `CCN1CCN(c2cc(C)c3cc(NC(=O)c4cccc(Cl)c4)ccc3n2)CC1`, in that order: 3.82 µM and 17.8 µM.
`CCN1CCN(c2cc(C)c3cc(NC(=O)c4ccc(OC)cc4)ccc3n2)CC1`: the IC50 in the assay with MCF7 worked out at 7.69 µM; in the assay on SK-BR-3 it was 9 µM.
For `CCN1CCN(c2cc(C)c3cc(NC(=O)c4ccc(F)c(F)c4)ccc3n2)CC1`, in that order: 5.23 µM and 1.98 µM.
`Cc1cc(N2CCOCC2)nc2ccc(NC(=O)c3ccc(Cl)c(Cl)c3)cc12`: the results for the IC50 with MCF7 and in the assay with SK-BR-3 were 12 µM and 15.1 µM, respectively.
